Values joined by “and” are separate entries in the source; they are usually repeats but may differ in a detail not shown here. Identical values can stand only once.
test system: HEK-293T; assay: Multiplex assay against HEK293T; assay type: toxicity, cell-based; conditions: human, 12 h, 1 µM, compound concentration 1 uM
Method in brief: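 On a CQ1 microscope at 37°C and 5% CO2, live cells were imaged after compound addition. They had been stained at seeding with Hoechst33342, BioTracker Green Microtubule Cytoskeleton Dye, MitoTracker Red and Annexin V Alexa Fluor 680. CellPathfinder machine-learning gating assigned cells to Hoechst high-intensity objects or normal cells, normal cells to healthy, pyknosed or fragmented nuclei, and pyknosed cells to mitotic or apoptotic. Tubulin, mitochondrial-mass and membrane-permeability phenotypes are per cents of healthy-nucleus cells.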

SMILES	Population Apoptotic (%)	Population Fragmented Nuclei (%)	Population Healthy Nuclei (%)	Population Hoechst High Intensity Objects (%)	Population Membrane Permeable-Phenotype (%)	Population Mitochondria Different-Phenotype (%)	Population Mitotic Cells (%)	Population Normal (%)	Population Pyknosed Nuclei (%)	Population Tubulin-Different-Phenotype (%)
Cc1c(CC(=O)O)c2cccnc2n1Cc1ccc(S(C)(=O)=O)cc1C(F)(F)F [FEVIPIPRANT]	27% and 41%	6% and 7%	83% and 79%	5% and 7%	0%	32% and 52%	72% and 58%	94% and 92%	9% and 12%	22% and 16%
O=C1CSC(=O)N1C(CCc1ccncc1)COc1ccc(-c2cccc([N+](=O)[O-])c2)cc1 (centres undefined)	18.32% and 7.02%	3.08% and 7.35%		0.76% and 0%	2.48% and 0%	25.62% and 16.67%	81.68% and 92.98%	99.24% and 100%	50.38% and 83.82%	
Cc1[nH]nc2ccc(-c3cncc(OCC(N)Cc4c[nH]c5ccccc45)c3)cc12 (centres undefined)	14.46% and 12.06%	1.15% and 2.53%		0.86% and 0%	1.98% and 0%		85.54% and 87.94%	99.14% and 100%	69.74% and 89.24%	
Nc1nccc(-c2ccn3c(N)nccc23)n1	15.46% and 10.1%	3.18% and 4.55%	68.79% and 31.17%	0%	0.42% and 2.08%	32.35% and 27.08%	84.54% and 89.9%	100%	28.03% and 64.29%	

same assay, conditions: human, 12 h, 1 µM, compound concentration 1 uM

SMILES	Total Cell Count
Cc1c(CC(=O)O)c2cccnc2n1Cc1ccc(S(C)(=O)=O)cc1C(F)(F)F [FEVIPIPRANT]	471 and 370
O=C1CSC(=O)N1C(CCc1ccncc1)COc1ccc(-c2cccc([N+](=O)[O-])c2)cc1 (centres undefined)	262 and 136
Cc1[nH]nc2ccc(-c3cncc(OCC(N)Cc4c[nH]c5ccccc45)c3)cc12 (centres undefined)	350 and 158
Nc1nccc(-c2ccn3c(N)nccc23)n1	346 and 154

same assay, conditions: human, 12 h, 10 µM, compound concentration 10 uM

SMILES	Population Apoptotic (%)	Population Fragmented Nuclei (%)	Population Healthy Nuclei (%)	Population Hoechst High Intensity Objects (%)	Population Membrane Permeable-Phenotype (%)	Population Mitochondria Different-Phenotype (%)	Population Mitotic Cells (%)	Population Normal (%)	Population Pyknosed Nuclei (%)	Population Tubulin-Different-Phenotype (%)
Cc1c(CC(=O)O)c2cccnc2n1Cc1ccc(S(C)(=O)=O)cc1C(F)(F)F [FEVIPIPRANT]	33% and 52%	5% and 11%	80% and 75%	6% and 10%	0%	46% and 66%	66% and 47%	93% and 89%	13% and 12%	29% and 32%
O=C1CSC(=O)N1C(CCc1ccncc1)COc1ccc(-c2cccc([N+](=O)[O-])c2)cc1 (centres undefined)	45.8% and 41.28%	3.51% and 3.1%	19.88% and 12.4%	0.58% and 0%	0%	32.35% and 18.75%	54.2% and 58.72%	99.42% and 100%	76.61% and 84.5%	70.59% and 62.5%
Cc1[nH]nc2ccc(-c3cncc(OCC(N)Cc4c[nH]c5ccccc45)c3)cc12 (centres undefined)	26.81% and 37.12%	0.85% and 0%	5.1% and 3.65%	0.28% and 0%	0%	16.67% and 0%	73.19% and 62.88%	99.72% and 100%	94.05% and 96.35%	
Nc1nccc(-c2ccn3c(N)nccc23)n1	15.73% and 12.77%	2.41% and 4.48%	66.9% and 25.37%	0.34% and 0%	1.03% and 0%	38.66% and 17.65%	84.27% and 87.23%	99.66% and 100%	30.69% and 70.15%	

same assay, conditions: human, 12 h, 10 µM, compound concentration 10 uM

SMILES	Total Cell Count
Cc1c(CC(=O)O)c2cccnc2n1Cc1ccc(S(C)(=O)=O)cc1C(F)(F)F [FEVIPIPRANT]	417 and 303
O=C1CSC(=O)N1C(CCc1ccncc1)COc1ccc(-c2cccc([N+](=O)[O-])c2)cc1 (centres undefined)	172 and 129
Cc1[nH]nc2ccc(-c3cncc(OCC(N)Cc4c[nH]c5ccccc45)c3)cc12 (centres undefined)	354 and 137
Nc1nccc(-c2ccn3c(N)nccc23)n1	291 and 134

same assay, conditions: human, 24 h, 1 µM, compound concentration 1 uM

SMILES	Population Apoptotic (%)	Population Fragmented Nuclei (%)	Population Healthy Nuclei (%)	Population Hoechst High Intensity Objects (%)	Population Membrane Permeable-Phenotype (%)	Population Mitochondria Different-Phenotype (%)	Population Mitotic Cells (%)	Population Normal (%)	Population Pyknosed Nuclei (%)	Population Tubulin-Different-Phenotype (%)
Cc1c(CC(=O)O)c2cccnc2n1Cc1ccc(S(C)(=O)=O)cc1C(F)(F)F [FEVIPIPRANT]	22% and 43%	8% and 7%	81% and 82%	3% and 4%	1% and 0%	18% and 37%	77% and 56%	96% and 95%	10%	18% and 14%
O=C1CSC(=O)N1C(CCc1ccncc1)COc1ccc(-c2cccc([N+](=O)[O-])c2)cc1 (centres undefined)	27.34% and 23.23%	4.44% and 4.69%		0.52% and 0%	0.42% and 0%	35.71% and 17.39%	72.66% and 76.77%	99.48% and 100%	33.42% and 77.34%	
Cc1[nH]nc2ccc(-c3cncc(OCC(N)Cc4c[nH]c5ccccc45)c3)cc12 (centres undefined)	39.92% and 29.58%	0.63% and 1.97%		0.62% and 0%	1.59% and 0%	34.92% and 28.57%	60.08% and 70.42%	99.38% and 100%	79.56% and 93.42%	
Nc1nccc(-c2ccn3c(N)nccc23)n1	20.19% and 15.91%	1.49% and 2.84%	76.43% and 34.75%	0% and 2.08%	1.11% and 4.08%	17.78% and 20.41%	79.81% and 84.09%	100% and 97.92%	22.08% and 62.41%	14.44% and 12.24%

same assay, conditions: human, 24 h, 1 µM, compound concentration 1 uM

SMILES	Total Cell Count
Cc1c(CC(=O)O)c2cccnc2n1Cc1ccc(S(C)(=O)=O)cc1C(F)(F)F [FEVIPIPRANT]	637 and 457
Cc1[nH]nc2ccc(-c3cncc(OCC(N)Cc4c[nH]c5ccccc45)c3)cc12 (centres undefined)	320 and 152

same assay, conditions: human, 24 h, 10 µM, compound concentration 10 uM

SMILES	Population Apoptotic (%)	Population Fragmented Nuclei (%)	Population Healthy Nuclei (%)	Population Hoechst High Intensity Objects (%)	Population Membrane Permeable-Phenotype (%)	Population Mitochondria Different-Phenotype (%)	Population Mitotic Cells (%)	Population Normal (%)	Population Pyknosed Nuclei (%)	Population Tubulin-Different-Phenotype (%)
Cc1c(CC(=O)O)c2cccnc2n1Cc1ccc(S(C)(=O)=O)cc1C(F)(F)F [FEVIPIPRANT]	33% and 50%	8% and 9%	80% and 81%	5% and 11%	0%	31% and 44%	66% and 50%	94% and 88%	10% and 8%	20%
O=C1CSC(=O)N1C(CCc1ccncc1)COc1ccc(-c2cccc([N+](=O)[O-])c2)cc1 (centres undefined)	78.62% and 78.15%	2.66% and 5.11%	20.21% and 8.03%	1.05% and 0.72%	0%	81.58% and 63.64%	21.38% and 21.85%	98.95% and 99.28%	77.13% and 86.86%	100% and 45.45%
Cc1[nH]nc2ccc(-c3cncc(OCC(N)Cc4c[nH]c5ccccc45)c3)cc12 (centres undefined)	80.3% and 96.64%	0.86% and 2.34%	3.15% and 4.69%	0.85% and 0%	0% and 16.67%	72.73% and 33.33%		99.15% and 100%	95.99% and 92.97%	72.73% and 33.33%
Nc1nccc(-c2ccn3c(N)nccc23)n1	20.31% and 14.47%	1.23% and 6.87%	79.14% and 35.11%	0.61% and 0%	0% and 2.17%	20.93% and 19.57%	79.69% and 85.53%	99.39% and 100%	19.63% and 58.02%	11.63% and 8.7%

same assay, conditions: human, 24 h, 10 µM, compound concentration 10 uM

SMILES	Total Cell Count
Cc1c(CC(=O)O)c2cccnc2n1Cc1ccc(S(C)(=O)=O)cc1C(F)(F)F [FEVIPIPRANT]	499 and 334
O=C1CSC(=O)N1C(CCc1ccncc1)COc1ccc(-c2cccc([N+](=O)[O-])c2)cc1 (centres undefined)	190 and 138
Cc1[nH]nc2ccc(-c3cncc(OCC(N)Cc4c[nH]c5ccccc45)c3)cc12 (centres undefined)	352 and 128
Nc1nccc(-c2ccn3c(N)nccc23)n1	328 and 131

same assay, conditions: human, 48 h, 1 µM, compound concentration 1 uM

SMILES	Population Apoptotic (%)	Population Fragmented Nuclei (%)	Population Healthy Nuclei (%)	Population Hoechst High Intensity Objects (%)	Population Membrane Permeable-Phenotype (%)	Population Mitochondria Different-Phenotype (%)	Population Mitotic Cells (%)	Population Normal (%)	Population Pyknosed Nuclei (%)	Population Tubulin-Different-Phenotype (%)
Cc1c(CC(=O)O)c2cccnc2n1Cc1ccc(S(C)(=O)=O)cc1C(F)(F)F [FEVIPIPRANT]	16% and 20%	13% and 11%	79% and 82%	1% and 2%	2% and 0%	12% and 16%	83% and 79%	98% and 97%	7% and 6%	12% and 10%
O=C1CSC(=O)N1C(CCc1ccncc1)COc1ccc(-c2cccc([N+](=O)[O-])c2)cc1 (centres undefined)	14.91% and 17.91%	2.27% and 5.07%	82.51% and 46.38%	0%	2.59% and 1.56%	37.38% and 28.12%	85.09% and 82.09%	100%		
Cc1[nH]nc2ccc(-c3cncc(OCC(N)Cc4c[nH]c5ccccc45)c3)cc12 (centres undefined)	57.46% and 49.23%	2.33% and 1.39%	21.93% and 8.33%	0.33% and 0.69%	0%	86.36% and 58.33%	42.54% and 50.77%	99.67% and 99.31%	75.75% and 90.28%	
Nc1nccc(-c2ccn3c(N)nccc23)n1	8% and 18.75%	5.17% and 4.03%	89.44% and 63.76%	0.11% and 0.67%	5.66% and 3.16%	18.92% and 21.05%	92% and 81.25%	99.89% and 99.33%		

same assay, conditions: human, 48 h, 1 µM, compound concentration 1 uM

SMILES	Total Cell Count
Cc1c(CC(=O)O)c2cccnc2n1Cc1ccc(S(C)(=O)=O)cc1C(F)(F)F [FEVIPIPRANT]	1065 and 713
Cc1[nH]nc2ccc(-c3cncc(OCC(N)Cc4c[nH]c5ccccc45)c3)cc12 (centres undefined)	302 and 145

same assay, conditions: human, 48 h, 10 µM, compound concentration 10 uM

SMILES	Population Apoptotic (%)	Population Fragmented Nuclei (%)	Population Healthy Nuclei (%)	Population Hoechst High Intensity Objects (%)	Population Membrane Permeable-Phenotype (%)	Population Mitochondria Different-Phenotype (%)	Population Mitotic Cells (%)	Population Normal (%)	Population Pyknosed Nuclei (%)	Population Tubulin-Different-Phenotype (%)
Cc1c(CC(=O)O)c2cccnc2n1Cc1ccc(S(C)(=O)=O)cc1C(F)(F)F [FEVIPIPRANT]	29% and 45%	14%	78% and 77%	4% and 7%	0% and 1%	24% and 22%	70% and 55%	95% and 92%	7% and 8%	14% and 17%
O=C1CSC(=O)N1C(CCc1ccncc1)COc1ccc(-c2cccc([N+](=O)[O-])c2)cc1 (centres undefined)	71.68% and 69.07%	2.88% and 7.56%		1.89% and 0%	3.37% and 0%	95.51% and 84.62%	28.32% and 30.93%	98.11% and 100%	54.33% and 81.51%	84.27% and 69.23%
Cc1[nH]nc2ccc(-c3cncc(OCC(N)Cc4c[nH]c5ccccc45)c3)cc12 (centres undefined)	80.14% and 100%	0.68% and 1.68%	3.73% and 4.2%	3.91% and 0%	9.09% and 0%	54.55% and 40%	19.86% and 0%	96.09% and 100%	95.59% and 94.12%	45.45% and 40%
Nc1nccc(-c2ccn3c(N)nccc23)n1	20% and 39.39%	5.81% and 7.8%	85.77% and 68.79%	0.37% and 1.4%	1.31% and 2.06%	36.24% and 23.71%	80% and 60.61%	99.63% and 98.6%	8.43% and 23.4%	

same assay, conditions: human, 48 h, 10 µM, compound concentration 10 uM

SMILES	Total Cell Count
Cc1c(CC(=O)O)c2cccnc2n1Cc1ccc(S(C)(=O)=O)cc1C(F)(F)F [FEVIPIPRANT]	794 and 491
O=C1CSC(=O)N1C(CCc1ccncc1)COc1ccc(-c2cccc([N+](=O)[O-])c2)cc1 (centres undefined)	212 and 119
Cc1[nH]nc2ccc(-c3cncc(OCC(N)Cc4c[nH]c5ccccc45)c3)cc12 (centres undefined)	307 and 119
